In brackets after ≈: the same amount, converted by molar mass.
How the values were obtained:
Candida albicans = assay: Antifungal activity against Candida albicans ATCC 76615 after 24 hrs by NCCLS two fold broth microdilution method; assay type: functional; conditions: ATCC 76615, 24 h
Procedure, shortened: (§1)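 Two-fold serial microdilution following NCCLS. A spore suspension in sterile distilled water was prepared from one-day-old cultures grown on Sabouraud agar and adjusted to a final 1–5 × 10^3 spores/mL. DMSO stocks were diluted in RPMI 1640 to eleven concentrations (0.5–512 µg/mL), inoculated and held at 35 °C for 24 h. Growth was read visually and spectrophotometrically, MIC was the lowest concentration with complete inhibition, and runs were in triplicate.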

Pichia norvegensis = assay: Antifungal activity against Candida mycoderma after 24 hrs by NCCLS two fold broth microdilution method; assay type: functional
Cyberlindnera jadinii = assay: Antifungal activity against Candida utilis after 24 hrs by NCCLS two fold broth microdilution method; assay type: functional; conditions: Williopsis jadinii; procedure, shortened: as §1
Saccharomyces cerevisiae = assay: Antifungal activity against Saccharomyces cerevisiae after 24 hrs by NCCLS two fold broth microdilution method; assay type: functional; procedure, shortened: as §1
Aspergillus flavus = assay: Antifungal activity against Aspergillus flavus after 24 hrs by NCCLS two fold broth microdilution method; assay type: functional; procedure, shortened: as §1
Staphylococcus aureus [1] = assay: Antibacterial activity against Staphylococcus aureus ATCC 25923 after 24 hrs by NCCLS two fold broth microdilution method; assay type: functional; conditions: ATCC 25923, 24 h
Procedure, shortened: (§2)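 Two-fold serial broth microdilution in 96-well plates following NCCLS. Compounds were dissolved in DMSO as stocks, then diluted in Mueller–Hinton broth to final concentrations of 0.5–512 µg/mL. Plates were inoculated and incubated at 37 °C for 24 h, with growth read visually and spectrophotometrically. MIC was taken as the lowest concentration giving complete growth inhibition. Run in triplicate, with a DMSO-plus-inoculum solvent control.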

Staphylococcus aureus [2] = assay: Antibacterial activity against methicillin-resistant Staphylococcus aureus N315 after 24 hrs by NCCLS two fold broth microdilution method; assay type: functional; conditions: N315, 24 h
Procedure, shortened: (§3)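 Two-fold serial broth microdilution per NCCLS. Chloromycin and norfloxacin as reference drugs; DMSO with inoculum, no drug, as solvent control. Incubation 37 °C for 24 h. Growth read visually and spectrophotometrically. MIC is the lowest concentration completely inhibiting growth; triplicate.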

Bacillus subtilis = assay: Antibacterial activity against Bacillus subtilis ATCC 21216 after 24 hrs by NCCLS two fold broth microdilution method; assay type: functional; conditions: ATCC 21216, 24 h; procedure, shortened: as §2
Micrococcus luteus = assay: Antibacterial activity against Micrococcus luteus ATCC 4698 after 24 hrs by NCCLS two fold broth microdilution method; assay type: functional; conditions: NCTC 2665, 24 h; procedure, shortened: as §2
Bacillus = assay: Antibacterial activity against Bacillus proteus ATCC 13315 after 24 hrs by NCCLS two fold broth microdilution method; assay type: functional; conditions: ATCC 13315, 24 h; procedure, shortened: as §2
Escherichia coli = assay: Antibacterial activity against Escherichia coli ATCC 8099 after 24 hrs by NCCLS two fold broth microdilution method; assay type: functional; conditions: ATCC 8099, 24 h
Procedure, shortened: as §2, with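 “NCCLS.” for “NCCLS. Compounds were dissolved in DMSO as stocks, then diluted in Mueller–Hinton broth to final concentrations of 0.5–512 µg/mL.”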

Pseudomonas aeruginosa = assay: Antibacterial activity against Pseudomonas aeruginosa ATCC 27853 after 24 hrs by NCCLS two fold broth microdilution method; assay type: functional; conditions: ATCC 27853, 24 h
Procedure, shortened: as §2, with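 “NCCLS.” for “NCCLS. Compounds were dissolved in DMSO as stocks, then diluted in Mueller–Hinton broth to final concentrations of 0.5–512 µg/mL.”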

Salmonella typhi = assay: Antibacterial activity against Bacillus typhi after 24 hrs by NCCLS two fold broth microdilution method; assay type: functional, Salmonella enterica subsp. enterica serovar Typhi; conditions: Salmonella enterica
Procedure, shortened: as §3, with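 “NCCLS. DMSO stocks diluted in Mueller–Hinton broth to 512, 256, 128, 64, 32, 16, 8, 4, 2, 1, 0.5 µg/mL.” for “NCCLS.”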

SMILES	MIC (Candida albicans) [µg/mL]	MIC (Pichia norvegensis) [µg/mL]	MIC (Cyberlindnera jadinii) [µg/mL]	MIC (Saccharomyces cerevisiae) [µg/mL]	MIC (Aspergillus flavus) [µg/mL]	MIC (Staphylococcus aureus [1]) [µg/mL]	MIC (Staphylococcus aureus [2]) [µg/mL]	MIC (Bacillus subtilis) [µg/mL]	MIC (Micrococcus luteus) [µg/mL]	MIC (Bacillus) [µg/mL]	MIC (Escherichia coli) [µg/mL]	MIC (Pseudomonas aeruginosa) [µg/mL]	MIC (Salmonella typhi) [µg/mL]
OC(Cn1cncn1)(Cn1cncn1)c1ccc(F)cc1F [FLUCONAZOLE]	1 (≈ 3.27 µM)	4 (≈ 13.1 µM)	8 (≈ 26.1 µM)	16 (≈ 52.2 µM)	256 (≈ 836 µM)	–	–	–	–	–	–	–	–
CCn1cc(C(=O)O)c(=O)c2cc(F)c(N3CCNCC3)cc21 [NORFLOXACIN]	–	–	–	–	–	8 (≈ 25.1 µM)	1 (≈ 3.13 µM)	2 (≈ 6.26 µM)	1 (≈ 3.13 µM)	4 (≈ 12.5 µM)	1 (≈ 3.13 µM)	1 (≈ 3.13 µM)	1 (≈ 3.13 µM)
CCCn1c(CS(=O)(=O)c2ccc(NC(C)=O)cc2)nc2ccccc21	64 (≈ 172 µM)	16 (≈ 43.1 µM)	64 (≈ 172 µM)	16 (≈ 43.1 µM)	128 (≈ 345 µM)	128 (≈ 345 µM)	64 (≈ 172 µM)	16 (≈ 43.1 µM)	256 (≈ 689 µM)	64 (≈ 172 µM)	128 (≈ 345 µM)	128 (≈ 345 µM)	32 (≈ 86.1 µM)
CCn1c(CS(=O)(=O)c2ccc(N)cc2)nc2ccccc21	256 (≈ 812 µM)	512 (≈ 1620 µM)	64 (≈ 203 µM)	512 (≈ 1620 µM)	32 (≈ 101 µM)	64 (≈ 203 µM)	128 (≈ 406 µM)	64 (≈ 203 µM)	128 (≈ 406 µM)	64 (≈ 203 µM)	64 (≈ 203 µM)	64 (≈ 203 µM)	128 (≈ 406 µM)
Nc1ccc(S(=O)(=O)Cc2nc3ccccc3n2CCCCCn2c3ccccc3c3ccccc32)cc1	512 (≈ 980 µM)	16 (≈ 30.6 µM)	512 (≈ 980 µM)	64 (≈ 122 µM)	128 (≈ 245 µM)	512 (≈ 980 µM)	128 (≈ 245 µM)	32 (≈ 61.2 µM)	512 (≈ 980 µM)	512 (≈ 980 µM)	64 (≈ 122 µM)	512 (≈ 980 µM)	64 (≈ 122 µM)
CCCCCCCCCCCCCCCCCCn1c(CS(=O)(=O)c2ccc(N)cc2)nc2ccccc21	512 (≈ 948 µM)	64 (≈ 119 µM)	512 (≈ 948 µM)	64 (≈ 119 µM)	512 (≈ 948 µM)	512 (≈ 948 µM)	512 (≈ 948 µM)	512 (≈ 948 µM)	256 (≈ 474 µM)	512 (≈ 948 µM)	512 (≈ 948 µM)	512 (≈ 948 µM)	512 (≈ 948 µM)
CCCCCn1c(CS(=O)(=O)c2ccc(N)cc2)nc2ccccc21	512 (≈ 1430 µM)	512 (≈ 1430 µM)	512 (≈ 1430 µM)	128 (≈ 358 µM)	256 (≈ 716 µM)	512 (≈ 1430 µM)	512 (≈ 1430 µM)	512 (≈ 1430 µM)	256 (≈ 716 µM)	512 (≈ 1430 µM)	512 (≈ 1430 µM)	512 (≈ 1430 µM)	512 (≈ 1430 µM)
CC(=O)Nc1ccc(S(=O)(=O)Cc2nc3ccccc3n2CCCCCn2c3ccccc3c3ccccc32)cc1	512 (≈ 907 µM)	32 (≈ 56.7 µM)	512 (≈ 907 µM)	32 (≈ 56.7 µM)	128 (≈ 227 µM)	256 (≈ 453 µM)	512 (≈ 907 µM)	512 (≈ 907 µM)	128 (≈ 227 µM)	512 (≈ 907 µM)	512 (≈ 907 µM)	16 (≈ 28.3 µM)	64 (≈ 113 µM)
CCCCCCCCCCCCn1c(CS(=O)(=O)c2ccc(N)cc2)nc2ccccc21	512 (≈ 1120 µM)	512 (≈ 1120 µM)	512 (≈ 1120 µM)	256 (≈ 562 µM)	512 (≈ 1120 µM)	512 (≈ 1120 µM)	512 (≈ 1120 µM)	512 (≈ 1120 µM)	256 (≈ 562 µM)	512 (≈ 1120 µM)	512 (≈ 1120 µM)	512 (≈ 1120 µM)	512 (≈ 1120 µM)
Nc1ccc(S(=O)(=O)Cc2nc3ccccc3n2Cc2cccc(Cl)c2)cc1	512 (≈ 1240 µM)	512 (≈ 1240 µM)	512 (≈ 1240 µM)	256 (≈ 621 µM)	16 (≈ 38.8 µM)	32 (≈ 77.7 µM)	512 (≈ 1240 µM)	512 (≈ 1240 µM)	256 (≈ 621 µM)	256 (≈ 621 µM)	32 (≈ 77.7 µM)	256 (≈ 621 µM)	512 (≈ 1240 µM)

— ChEMBL document CHEMBL4138085, “Design, synthesis and antimicrobial evaluation of novel benzimidazole-incorporated sulfonamide analogues” (Eur J Med Chem, 2017)
